ChEMBL document CHEMBL4368880, “Synthesis and biological evaluation of 3-(1,3,4-oxadiazol-2-yl)-1,8-naphthyridin-4(1H)-ones as cisplatin sensitizers” (Medchemcomm, 2018)

Experiments:
HCT-116 [1] = test: Potentiation of cisplatin-induced antiproliferative activity against human HCT116 cells assessed as cell growth inhibition at 2.5 uM preincubated for 24 hrs followed by 2.5 uM cisplatin addition and measured after 48 hrs by MTT assay (reference value: 26.98 +/-2.84%); format: functional; details: read-out: GI
L02 = test: Cytotoxicity against human LO2 cells assessed as reduction in cell growth at 5 to 10 uM after 24 hrs by MTT assay; format: cell-based; details: l02, 24 h
HeLa [2] = test: Growth inhibition of human HeLa cells at 5 uM after 24 hrs by MTT assay relative to control; format: functional; details: read-out: GI
Procedure, shortened: (§1)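 Monolayers seeded 24 h before treatment, then exposed to compound, with DMEM or RPMI 1640 plus 10% FBS as growth medium. MTT (5 mg mL–1 stock) incubated 2–4 h at 37 °C, formazan dissolved in DMSO, and absorbance read at 570 nm. Growth inhibition reported as % of control.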

HepG2 [3] = test: Growth inhibition of human HepG2 cells at 5 uM after 24 hrs by MTT assay relative to control; format: functional; details: HepG2, 24 h, read-out: GI; procedure, shortened: as §1
KB [4] = test: Growth inhibition of human KB cells at 10 uM after 24 hrs by MTT assay relative to control; format: functional; details: read-out: GI; procedure, shortened: as §1
HepG2 [5] = test: Growth inhibition of human HepG2 cells at 10 uM after 24 hrs by MTT assay relative to control; format: functional; details: HepG2, 24 h, read-out: GI; procedure, shortened: as §1
HCT-116 [6] = test: Growth inhibition of human HCT116 cells at 5 uM after 24 hrs by MTT assay relative to control; format: functional; details: HCT-116, 24 h, read-out: GI; procedure, shortened: as §1
HeLa [7] = test: Growth inhibition of human HeLa cells at 10 uM after 24 hrs by MTT assay relative to control; format: functional; details: read-out: GI; procedure, shortened: as §1
MCF7 [8] = test: Growth inhibition of human MCF7 cells at 10 uM after 24 hrs by MTT assay relative to control; format: functional; details: MCF7, 24 h, read-out: GI; procedure, shortened: as §1
HCT-116 [9] = test: Growth inhibition of human HCT116 cells at 2.5 uM after 24 hrs by MTT assay relative to control; format: functional; details: HCT-116, 24 h, read-out: GI; procedure, shortened: as §1
MCF7 [10] = test: Growth inhibition of human MCF7 cells at 5 uM after 24 hrs by MTT assay relative to control; format: functional; details: MCF7, 24 h, read-out: GI; procedure, shortened: as §1
A549 [11] = test: Growth inhibition of human A549 cells at 10 uM after 24 hrs by MTT assay relative to control; format: functional; details: A549, 24 h, read-out: GI; procedure, shortened: as §1
KB [12] = test: Growth inhibition of human KB cells at 5 uM after 24 hrs by MTT assay relative to control; format: functional; details: read-out: GI; procedure, shortened: as §1
A549 [13] = test: Growth inhibition of human A549 cells at 5 uM after 24 hrs by MTT assay relative to control; format: functional; details: A549, 24 h, read-out: GI; procedure, shortened: as §1
HCT-116 [14] = test: Growth inhibition of human HCT116 cells at 10 uM after 24 hrs by MTT assay relative to control; format: functional; details: HCT-116, 24 h, read-out: GI; procedure, shortened: as §1

SMILES | inhibition of growth at 2.5 µM (HCT-116 [1]) | Activity (L02) | inhibition of growth at 5 µM (HeLa [2]) | inhibition of growth at 5 µM (HepG2 [3]) | inhibition of growth at 10 µM (KB [4]) | inhibition of growth at 10 µM (HepG2 [5]) | inhibition of growth at 5 µM (HCT-116 [6]) | inhibition of growth at 10 µM (HeLa [7]) | inhibition of growth at 10 µM (MCF7 [8]) | inhibition of growth at 2.5 µM (HCT-116 [9]) | inhibition of growth at 5 µM (MCF7 [10]) | inhibition of growth at 10 µM (A549 [11]) | inhibition of growth at 5 µM (KB [12]) | inhibition of growth at 5 µM (A549 [13]) | inhibition of growth at 10 µM (HCT-116 [14])
O=c1c(-c2nnc(-c3ccc(Cl)cc3)o2)c[nH]c2ncc(-c3ccccc3)cc12 | 29.8% | Non-Toxic | 3.55% | 5.1% | 19.5% | 14.9% | 12.3% | 31.3% | 26.9% | 9.81% | 11.9% | 9.77% | 2.15% | 1.44% | 21.6%
CS(=O)(=O)c1ccc(-c2cnc3[nH]cc(-c4nnc(-c5ccc(F)cc5)o4)c(=O)c3c2)cc1 | 39.5% | Non-Toxic | 8.47% | 9.45% | 7.58% | 11.1% | 14.9% | 15.7% | 8.1% | 10.7% | 3.78% | 3.59% | 2.55% | 3.11% | 18.6%
CS(=O)(=O)c1ccc(-c2cnc3[nH]cc(-c4nnc(-c5ccncc5)o4)c(=O)c3c2)cc1 | 29.2% | Non-Toxic | 7.08% | 3.49% | 3.02% | 6.65% | 5.61% | 18.4% | 4.27% | 2.64% | 2.35% | 12.1% | 2.16% | 6.76% | 7.83%
O=c1c(-c2nnc(-c3ccc(F)cc3)o2)c[nH]c2ncc(-c3ccncc3)cc12 | 19.6% | Non-Toxic | – | – | – | – | 10.9% | – | – | 7.54% | – | – | – | – | 20.5%
CS(=O)(=O)c1ccc(-c2cnc3[nH]cc(-c4nnc(-c5cccnc5)o4)c(=O)c3c2)cc1 | 28.6% | Non-Toxic | – | – | – | – | 9.26% | – | – | 4.32% | – | – | – | – | 14.7%
O=c1c(-c2nnc(-c3ccc(F)cc3)o2)c[nH]c2ncc(-c3cccnc3)cc12 | 20.1% | Non-Toxic | – | – | – | – | 11.1% | – | – | 9.87% | – | – | – | – | 19.7%
N#Cc1ccc(-c2cnc3[nH]cc(-c4nnc(-c5ccc(Cl)cc5)o4)c(=O)c3c2)cc1 | 35.4% | Non-Toxic | 4.8% | 11.5% | 9.73% | 12.7% | 17.9% | 13.7% | 19.7% | 13.7% | 4.65% | 12.5% | 7.35% | 7.6% | 18.3%
CS(=O)(=O)c1ccc(-c2cnc3[nH]cc(-c4nnc(-c5ccccn5)o4)c(=O)c3c2)cc1 | 34.3% | Non-Toxic | – | – | – | – | 11.3% | – | – | 5.37% | – | – | – | – | 16.2%
N#Cc1ccc(-c2cnc3[nH]cc(-c4nnc(-c5ccc(F)cc5)o4)c(=O)c3c2)cc1 | 25.6% | Non-Toxic | – | – | – | – | 12.6% | – | – | 10.2% | – | – | – | – | 18.9%
O=c1c(-c2nnc(-c3ccc(Cl)cc3)o2)c[nH]c2ncc(-c3cccnc3)cc12 | 20.1% | Non-Toxic | – | – | – | – | 15.9% | – | – | 10.4% | – | – | – | – | 11.8%
CS(=O)(=O)c1ccc(-c2cnc3[nH]cc(-c4nnc(-c5ccccc5)o4)c(=O)c3c2)cc1 | 27.2% | Non-Toxic | 8.58% | 5.46% | 5.2% | 6.98% | 8.6% | 17.5% | 2.83% | 0.53% | 1.38% | 9.51% | 4.38% | 8.17% | 15.7%
CS(=O)(=O)c1ccc(-c2cnc3[nH]cc(-c4nnc(-c5ccc(Cl)cc5)o4)c(=O)c3c2)cc1 | 24.9% | Non-Toxic | 1.07% | 11.2% | 9.3% | 11.6% | 16.4% | 1.64% | 13.1% | 2.06% | 0.86% | 26.8% | 2.15% | 23.8% | 17%
